Consider one compound from ChEMBL document CHEMBL4340580, “Antibacterial and Inhibitory Activities against Nitric Oxide Production of Coumaronochromones and Prenylated Isoflavones from Millettia extensa” (J Nat Prod, 2019).

Series [1] has as its system Micrococcus luteus. Nature of the series: Antibacterial activity against Micrococcus luteus at >128 ug/ml by CLSI protocol based method. The series is classed as functional, organism-based. The method, boiled down:
(§1)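 Strains came from the Microbiological Resources Center, Bangkok, Thailand. Antibacterial testing followed Clinical and Laboratory Standards Institute recommendations.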

The test system of series [2] is Shigella flexneri. Nature of the series: Antibacterial activity against Shigella flexneri by CLSI protocol based method. The class given is functional. The method, boiled down:
as §1

Series [3] has as its system Bacillus cereus. Nature of the series: Antibacterial activity against Bacillus cereus at >128 ug/ml by CLSI protocol based method. The class given is functional, organism-based. The method, boiled down:
as §1

For series [4], the system named is Escherichia coli. Nature of the series: Antibacterial activity against Escherichia coli by CLSI protocol based method. The class given is functional. The method, boiled down:
as §1

A short description of series [5]: Toxicity in mouse RAW264.7 cells assessed as cell viability at 10 uM by MTT assay. The class given is cell-based. Particulars: read-out: Activity.
Series [6] concerns Micrococcus luteus. Nature of the series: Antibacterial activity against Micrococcus luteus by CLSI protocol based method. The series is classed as functional. In outline:
as §1

Series [7] has as its system RAW264.7. Nature of the series: Inhibition of LPS-induced nitric oxide production in mouse RAW264.7 cells incubated for 24 hrs by Griess reagent based assay. The class given is functional, cell-based. The conditions noted are these: raw264.7. The method, boiled down:
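RAW 264.7 cells were seeded at 5.0 × 10^5 cells/mL and held 24 h at 37 °C, 5% CO2. Medium was discarded and cells were stimulated with 1 μg/mL LPS with or without compound for 24 h at 37 °C. Supernatant was mixed 1:1 with Griess reagent for 10 min at room temperature. Absorbance was read at 570 nm against a sodium nitrite calibration curve, giving IC50.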
(In general: The Griess reaction detects nitrite, a stable product of nitric oxide.)

Series [8] has as its system Pseudomonas aeruginosa. Nature of the series: Antibacterial activity against Pseudomonas aeruginosa by CLSI protocol based method. The series is classed as functional. In outline:
as §1

Series [9] has as its system Staphylococcus epidermidis. Nature of the series: Antibacterial activity against Staphylococcus epidermidis by CLSI protocol based method. The series is classed as functional. The method, boiled down: as §1
Series [10] concerns Shigella flexneri. Nature of the series: Antibacterial activity against Shigella flexneri at >128 ug/ml by CLSI protocol based method. The series is classed as functional, organism-based. The method, boiled down:
as §1

Series [11] relates to Pseudomonas aeruginosa. Nature of the series: Antibacterial activity against Pseudomonas aeruginosa at >128 ug/ml by CLSI protocol based method. The class given is functional, organism-based. The method, boiled down: as §1
Series [12] deals with Escherichia coli. Nature of the series: Antibacterial activity against Escherichia coli at >128 ug/ml by CLSI protocol based method. The series is classed as functional, organism-based. In outline: as §1
Series [13] concerns Staphylococcus aureus. Nature of the series: Antibacterial activity against Staphylococcus aureus by CLSI protocol based method. The series is classed as functional. In outline:
as §1

Series [14] has as its system Streptococcus mutans. Nature of the series: Antibacterial activity against Streptococcus mutans by CLSI protocol based method. The series is classed as functional. In outline: as §1
Series [15] concerns Streptococcus mutans. Nature of the series: Antibacterial activity against Streptococcus mutans at >128 ug/ml by CLSI protocol based method. The series is classed as functional, organism-based. The method, boiled down:
as §1

In series [16] the test system is Bacillus cereus. Nature of the series: Antibacterial activity against Bacillus cereus by CLSI protocol based method. The class given is functional. In outline:
as §1

≈ marks a conversion by molar mass, not a printed value. Calls of active or inactive are those of the source. The rule behind the calls is not given here.

For the compound `COc1cc(O)c2c(=O)c(-c3ccc(OCC=C(C)C)cc3)coc2c1`, the outcome in [1], in series [3], in series [10], in series [11], in series [12] and in series [15] was inactive. For the same compound, the MIC entry in series [2], in series [4], in series [6], in [8], in [14] and in [16] was “inactive” throughout. In series [5], the viability at 10 µM stood at 65.3%. Besides, the IC50 result in series [7] is given as “Not Active”. The minimal inhibitory concentration (MIC) in series [9] and in series [13] was 128 µg/mL (≈ 363 µM) throughout.
